Activity calls are given as the source filed them. The calls are words filed in the database; no cut-off is given here.

One experiment concerns Mus musculus. The experiment in a line: Antidiabetic activity in fasted ob/ob mouse assessed as reduction in blood glucose AUC compound administered orally 30 mins prior glucose challenge by oral glucose tolerance test relative to control. The format is functional, organism-based. The method in brief: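 OGTT in fasted ob/ob mice with oral doses of 0.3, 1, 3 and 10 mg/kg; blood glucose AUC compared to vehicle by two-way ANOVA.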
For `CCn1nccc1Oc1cc(C[C@H]2C[C@](C)(O)C2)cnc1NC(=O)NC`, the Activity result was “Dose-dependent effect”.

Another experiment addresses T1, Hexokinase-4 (Homo sapiens) (UniProt P35557).
T1 sequence (whole entry): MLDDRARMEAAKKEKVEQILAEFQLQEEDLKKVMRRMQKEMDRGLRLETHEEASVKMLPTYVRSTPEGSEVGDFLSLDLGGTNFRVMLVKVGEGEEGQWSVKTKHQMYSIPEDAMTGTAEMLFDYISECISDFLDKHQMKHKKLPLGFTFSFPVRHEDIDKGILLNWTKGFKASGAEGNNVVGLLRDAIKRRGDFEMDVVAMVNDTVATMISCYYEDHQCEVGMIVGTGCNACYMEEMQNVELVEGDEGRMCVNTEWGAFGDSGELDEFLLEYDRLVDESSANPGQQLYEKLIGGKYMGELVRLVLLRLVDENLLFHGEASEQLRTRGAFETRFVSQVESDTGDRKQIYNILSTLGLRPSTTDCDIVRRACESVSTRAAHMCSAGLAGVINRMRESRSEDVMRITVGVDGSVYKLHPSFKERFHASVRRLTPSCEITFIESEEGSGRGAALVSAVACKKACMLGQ
The experiment in a line: Activity of activated human recombinant Glucokinase assessed as maximum glucose phosphorylation measured over 5 mins by spectrophotometry relative to unactivated enzyme. A digest of the protocol: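 Recombinant human GK; V_max is the maximal velocity of glucose phosphorylation by activated GK divided by that of unactivated GK; n = 2.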
As for `CCn1nccc1Oc1cc(C[C@H]2C[C@H](O)C2)cnc1NC(=O)NC`, the Ratio was 0.96.

Regarding `CCn1nccc1Oc1cc(C[C@H]2C[C@@H](O)C2)cnc1NC(=O)NC`, the Ratio is 0.88.

Take `CCc1ncccc1Oc1cc(CCCC(C)(C)O)cnc1NC(=O)NC`: the Ratio came out at 0.73.

Regarding `CCc1ncccc1Oc1cc(CCCCOC)cnc1NC(=O)NC`, the Ratio was 0.74.

As for `CCn1nc(COC)cc1Oc1cc(CC2CCOCC2)cnc1NC(=O)NC`, the Ratio stood at 0.71.

For `CCn1nccc1Oc1cc(C[C@H]2CC[C@@H](O)CC2)cnc1NC(=O)NC`, the Ratio is 0.66.

Turning to `CCn1nccc1Oc1cc(C[C@H]2CCO[C@H](COC)C2)cnc1NC(=O)NC`, the Ratio is 0.76.

On to `CCn1nccc1Oc1cc(C[C@H]2CC[C@](C)(O)CC2)cnc1NC(=O)NC`, for which the Ratio stood at 0.71.

As to `CCn1nccc1Oc1cc(C[C@H]2CC[C@H](O)CC2)cnc1NC(=O)NC`, the Ratio came out at 0.79.

In the case of `CCOCCc1cnc(NC(=O)NC)c(Oc2cccnc2CC)c1`, the Ratio was 0.7.

As for `CCn1nccc1Oc1cc(CCCCOC)cnc1NC(=O)NC`, the Ratio was determined as 0.83.

As to `CCc1ncccc1Oc1cc(CC(C)C)cnc1NC(=O)NC`, the Ratio was found to be 0.82.

In the case of `CCn1nccc1Oc1cc(CC2CCOCC2)cnc1NC(=O)NC`, the Ratio was found to be 0.8.

On to `CCn1nccc1Oc1cc(CN2CCOCC2)cnc1NC(=O)NC`, for which the Ratio was 0.78.

Consider `CCn1nccc1Oc1cc(C(O)C2CCOCC2)cnc1NC(=O)NC` (stereo unspecified), for which the Ratio is 0.82.

With `CCn1nccc1Oc1cc(C[C@@H]2CCO[C@@H](COC)C2)cnc1NC(=O)NC`, the Ratio turned out to be 0.78.

Turning to `CCc1ncccc1Oc1cc(CCCCO)cnc1NC(=O)NC`, the Ratio was determined as 0.86.

Consider `CCc1ncccc1Oc1cc(CC2CCOCC2)cnc1NC(=O)NC`, for which the Ratio is 0.75.

Regarding `CCn1nccc1Oc1cc(CCCC(C)(C)O)cnc1NC(=O)NC`, the Ratio amounted to 0.75.

With `CNC(=O)Nc1ncc(CC2CCOCC2)cc1Oc1ccnn1C(C)C`, the Ratio is 0.6.

Regarding `CCc1ncccc1Oc1cc(CCCOC)cnc1NC(=O)NC`, the Ratio is 0.78.

For the molecule `CCn1nccc1Oc1cc(C[C@H]2CC[C@@](C)(O)CC2)cnc1NC(=O)NC`, the Ratio was determined as 0.82.

On to `CCc1ncccc1Oc1cc(CC2CCCCC2)cnc1NC(=O)NC`, for which the Ratio was 0.73.

For `CCn1nccc1Oc1cc(C[C@H]2C[C@@](C)(O)C2)cnc1NC(=O)NC`, the Ratio worked out at 0.8.

The next experiment concerns Mus musculus. The experiment in a line: Antidiabetic activity in C57Bl/6 mouse assessed as reduction in blood glucose AUC at 30 mg/kg, po administered 30 mins prior glucose challenge by oral glucose tolerance test. It counts as functional, organism-based. Further details: dose 30 mg/kg. A digest of the protocol: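 Oral dose–response OGTT in C57Bl/6 mice at 3, 10 and 30 mg/kg; blood glucose area-under-curve assessed; significance versus vehicle by two-way ANOVA.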
As to `CCn1nccc1Oc1cc(CC2CCOCC2)cnc1NC(=O)NC`, the outcome was Active.

The values are drawn from ChEMBL document CHEMBL3351938, “C5-Alkyl-2-methylurea-Substituted Pyridines as a New Class of Glucokinase Activators” (ACS Med Chem Lett, 2014).
